This note sets out measurements from ChEMBL document CHEMBL1154674, “Synthesis and evaluation of three 18F-labeled aminophenylbenzothiazoles as amyloid imaging agents” (J Med Chem, 2009).

What all share (assay type): ADME, organism-based, Macaca mulatta
Series [1] in a line: Drug level in normal rhesus monkey cerebellum assessed as standard uptake value at 81.2 MBq, iv after 85 mins by microPET. Conditions: in vivo. In a few lines: (§1)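 One normal rhesus monkey, each tracer given iv via the vena saphena (81.2, 96.3 or 109.4 MBq), with 1 day between tracer injections. Dynamic brain μPET over 180 min used frames of 5 × 60 s, 5 × 120 s, 9 × 300 s and 12 × 600 s. Images were reconstructed by filtered back projection with a RAMP filter. Regional time-activity curves were expressed as SUV.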

The nature of series [2]: Drug level in normal rhesus monkey frontal cortex assessed as standard uptake value at 81.2 MBq, iv after 52.5 mins by microPET. The settings on record: in vivo, 0.875 h.
Series [3] in a line: Drug level in normal rhesus monkey parietal cortex assessed as standard uptake value at 81.2 MBq, iv after 37.5 mins by microPET. Conditions: in vivo, 0.625 h.
The nature of series [4]: Drug level in normal rhesus monkey cerebellum assessed as standard uptake value at 81.2 MBq, iv after 4.5 mins by microPET. The settings on record: in vivo, 0.075 h. In a few lines: as §1
The nature of series [5]: Drug level in normal rhesus monkey frontal cortex assessed as standard uptake value at 81.2 MBq, iv after 95 mins by microPET. Conditions: in vivo.
The nature of series [6]: Drug level in normal rhesus monkey thalamus assessed as standard uptake value at 81.2 MBq, iv after 42.5 mins by microPET. Conditions: in vivo.
The nature of series [7]: Drug level in normal rhesus monkey white matter assessed as standard uptake value at 81.2 MBq, iv after 155 mins by microPET. Conditions: in vivo.
Series [8] is described as follows: Drug level in normal rhesus monkey parietal cortex assessed as standard uptake value at 81.2 MBq, iv after 0.5 mins by microPET. The settings on record: in vivo.
Series [9] in a line: Drug level in normal rhesus monkey white matter assessed as standard uptake value at 81.2 MBq, iv after 175 mins by microPET. Conditions: in vivo.
The nature of series [10]: Drug level in normal rhesus monkey white matter assessed as standard uptake value at 81.2 MBq, iv after 10 mins by microPET. The settings on record: in vivo.
Series [11] is described as follows: Drug level in normal rhesus monkey thalamus assessed as standard uptake value at 81.2 MBq, iv after 37.5 mins by microPET. Conditions: in vivo, 0.625 h.
The nature of series [12]: Drug level in normal rhesus monkey cerebellum assessed as standard uptake value at 96.3 MBq, iv after 125 mins by microPET. The settings on record: in vivo. In a few lines: as §1
Series [13] in a line: Drug level in normal rhesus monkey white matter assessed as standard uptake value at 96.3 MBq, iv after 8 mins by microPET. The settings on record: in vivo.
The nature of series [14]: Drug level in normal rhesus monkey thalamus assessed as standard uptake value at 96.3 MBq, iv after 105 mins by microPET. The settings on record: in vivo, 1.75 h.
Series [15] can be described thus: Drug level in normal rhesus monkey frontal cortex assessed as standard uptake value at 96.3 MBq, iv after 42.5 mins by microPET. The settings on record: in vivo.
A short description of series [16]: Drug level in normal rhesus monkey thalamus assessed as standard uptake value at 96.3 MBq, iv after 14 mins by microPET. Conditions: in vivo.
Series [17] is described as follows: Drug level in normal rhesus monkey frontal cortex assessed as standard uptake value at 96.3 MBq, iv after 65 mins by microPET. Conditions: in vivo.
Series [18] can be described thus: Drug level in normal rhesus monkey white matter assessed as standard uptake value at 96.3 MBq, iv after 3.5 mins by microPET. Conditions: in vivo.
Series [19] in a line: Drug level in normal rhesus monkey frontal cortex assessed as standard uptake value at 96.3 MBq, iv after 125 mins by microPET. Conditions: in vivo.
Series [20] can be described thus: Drug level in normal rhesus monkey white matter assessed as standard uptake value at 96.3 MBq, iv after 52.5 mins by microPET. Conditions: in vivo, 0.875 h.
Series [21] can be described thus: Drug level in normal rhesus monkey parietal cortex assessed as standard uptake value at 96.3 MBq, iv after 2.5 mins by microPET. Conditions: in vivo.
A short description of series [22]: Drug level in normal rhesus monkey thalamus assessed as standard uptake value at 96.3 MBq, iv after 37.5 mins by microPET. Conditions: in vivo, 0.625 h.
The nature of series [23]: Drug level in normal rhesus monkey parietal cortex assessed as standard uptake value at 109.4 MBq, iv after 63 mins by microPET. The settings on record: in vivo, 1.05 h.
Series [24] is described as follows: Drug level in normal rhesus monkey parietal cortex assessed as standard uptake value at 109.4 MBq, iv after 117 mins by microPET. Conditions: in vivo, 1.95 h.
A short description of series [25]: Drug level in normal rhesus monkey cerebellum assessed as standard uptake value at 109.4 MBq, iv after 75 mins by microPET. Conditions: in vivo, 1.25 h. The procedure, abridged:
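One normal rhesus monkey received each tracer via the vena saphena, with 1 day between injections. Dynamic μPET ran 180 min for 18F tracers (5×60 s, 5×120 s, 9×300 s, 12×600 s) and 90 min for the 11C tracer (5×60 s, 5×120 s, 9×300 s, 3×600 s). Filtered back-projection reconstruction (RAMP filter) was used. Time-activity curves were drawn to give regional SUV.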

The nature of series [26]: Drug level in normal rhesus monkey parietal cortex assessed as standard uptake value at 109.4 MBq, iv after 123 mins by microPET. The settings on record: in vivo, 2.05 h.
Series [27] in a line: Drug level in normal rhesus monkey frontal cortex assessed as standard uptake value at 109.4 MBq, iv after 93 mins by microPET. Conditions: in vivo, 1.55 h.
A short description of series [28]: Drug level in normal rhesus monkey white matter assessed as standard uptake value at 152.9 MBq, iv after 2.5 mins by microPET. Conditions: in vivo.
Series [29] in a line: Drug level in normal rhesus monkey frontal cortex assessed as standard uptake value at 152.9 MBq, iv after 10 mins by microPET. Conditions: in vivo. The procedure, abridged: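 Single normal rhesus monkey; tracer given iv via the vena saphena, 1 day apart from the other tracer injections. Dynamic μPET ran 90 min (5×60 s, 5×120 s, 9×300 s, 3×600 s). Images were reconstructed by filtered back projection with a RAMP filter. Regional time-activity curves were expressed as SUV.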

A short description of series [30]: Drug level in normal rhesus monkey pons assessed as standard uptake value at 152.9 MBq, iv after 85 mins by microPET. The settings on record: in vivo.
Series [31] is described as follows: Drug level in normal rhesus monkey pons assessed as standard uptake value at 152.9 MBq, iv after 27.5 mins by microPET. The settings on record: in vivo.
Series [32] in a line: Drug level in normal rhesus monkey parietal cortex assessed as standard uptake value at 152.9 MBq, iv after 4.5 mins by microPET. Conditions: in vivo, 0.075 h.
Series [33] in a line: Drug level in normal rhesus monkey parietal cortex assessed as standard uptake value at 152.9 MBq, iv after 57.5 mins by microPET. Conditions: in vivo.
The nature of series [34]: Drug level in normal rhesus monkey thalamus assessed as standard uptake value at 152.9 MBq, iv after 0.5 mins by microPET. Conditions: in vivo.
Series [35] in a line: Drug level in normal rhesus monkey white matter assessed as standard uptake value at 152.9 MBq, iv after 3.5 mins by microPET. The settings on record: in vivo.
Series [36] in a line: Drug level in normal rhesus monkey parietal cortex assessed as standard uptake value at 152.9 MBq, iv after 47.5 mins by microPET. The settings on record: in vivo.
The nature of series [37]: Drug level in normal rhesus monkey thalamus assessed as standard uptake value at 152.9 MBq, iv after 32.5 mins by microPET. Conditions: in vivo.
Series [38] in a line: Drug level in normal rhesus monkey thalamus assessed as standard uptake value at 152.9 MBq, iv after 17.5 mins by microPET. Conditions: in vivo.

As to `CNc1ccc2nc(-c3ccc([18F])cc3)sc2c1`, the SUV was 1.864 in series [1]; 5.321 in series [2]; 3.965 in series [3]; 2.964 in [4]; 4.745 in [5]; 5.578 in series [6]. Also, the SUV in series [7] was 4.236; in series [8], 0.924; in series [9] it was 4.226; in [10], 3.524; in series [11] it was 5.69.
For `CN(C)c1ccc2nc(-c3ccc([18F])cc3)sc2c1`, the SUV in [12] was 0.9; in series [13], 1.16; in series [14] it was 2.08; in series [15], 1.96; in [16], 2.33; in series [17], 1.79. The SUV is 1.15 in [18]; 1.54 in [19]; 1.4 in series [20]; 2 in [21]; 2.33 in series [22].
Consider `Nc1ccc2nc(-c3ccc([18F])cc3)sc2c1`, for which the SUV in series [23] was 4.18; in [24], 3.51; in series [25] it was 2.92; in series [26], 3.56; in series [27], 4.25.
Regarding `[11CH3]Nc1ccc(-c2nc3ccc(O)cc3s2)cc1` [PITTSBURGH COMPOUND B], the SUV in [28] is 0.752; in [29] it was 2.163; in series [30], 0.718; in series [31] it was 1.583; in [32] it was 1.925; in series [33], 0.742. Also, the SUV in series [34] came to 0.038; in [35], 1.053; in [36], 0.862; in [37], 1.517; in series [38] it was 2.159.
